From ChEMBL document CHEMBL1157570, “Development of potent and selective inhibitors of ecto-5'-nucleotidase based on an anthraquinone scaffold” (J Med Chem, 2010)
The source made the active and inactive calls. The rule behind the calls is not given here.

How the values were obtained:
[1] = target: T1, Ectonucleoside triphosphate diphosphohydrolase 2 (Rattus norvegicus, UniProt O35795); assay: Inhibition of rat NTPdase2 by capillary electrophoresis method
T1 sequence (O35795 whole entry): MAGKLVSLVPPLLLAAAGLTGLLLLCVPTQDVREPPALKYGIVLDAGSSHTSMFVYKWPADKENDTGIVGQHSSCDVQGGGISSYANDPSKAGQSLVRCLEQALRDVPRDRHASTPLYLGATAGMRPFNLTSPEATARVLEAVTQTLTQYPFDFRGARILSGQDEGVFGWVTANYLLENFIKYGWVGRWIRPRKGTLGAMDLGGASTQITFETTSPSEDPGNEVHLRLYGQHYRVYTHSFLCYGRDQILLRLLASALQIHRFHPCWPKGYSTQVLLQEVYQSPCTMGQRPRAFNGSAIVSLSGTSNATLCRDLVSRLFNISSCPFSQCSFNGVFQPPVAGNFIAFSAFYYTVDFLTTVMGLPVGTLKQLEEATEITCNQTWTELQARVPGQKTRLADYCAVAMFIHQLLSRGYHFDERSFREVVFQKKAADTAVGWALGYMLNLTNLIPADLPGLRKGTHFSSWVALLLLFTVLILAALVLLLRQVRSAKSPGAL

5'-nucleotidase = target: T2, 5'-nucleotidase (Rattus norvegicus, UniProt P21588); assay: Inhibition of rat ecto-5'-nucleotidase expressed in Sf9 cells by capillary electrophoresis method
T2 sequence (P21588 whole entry): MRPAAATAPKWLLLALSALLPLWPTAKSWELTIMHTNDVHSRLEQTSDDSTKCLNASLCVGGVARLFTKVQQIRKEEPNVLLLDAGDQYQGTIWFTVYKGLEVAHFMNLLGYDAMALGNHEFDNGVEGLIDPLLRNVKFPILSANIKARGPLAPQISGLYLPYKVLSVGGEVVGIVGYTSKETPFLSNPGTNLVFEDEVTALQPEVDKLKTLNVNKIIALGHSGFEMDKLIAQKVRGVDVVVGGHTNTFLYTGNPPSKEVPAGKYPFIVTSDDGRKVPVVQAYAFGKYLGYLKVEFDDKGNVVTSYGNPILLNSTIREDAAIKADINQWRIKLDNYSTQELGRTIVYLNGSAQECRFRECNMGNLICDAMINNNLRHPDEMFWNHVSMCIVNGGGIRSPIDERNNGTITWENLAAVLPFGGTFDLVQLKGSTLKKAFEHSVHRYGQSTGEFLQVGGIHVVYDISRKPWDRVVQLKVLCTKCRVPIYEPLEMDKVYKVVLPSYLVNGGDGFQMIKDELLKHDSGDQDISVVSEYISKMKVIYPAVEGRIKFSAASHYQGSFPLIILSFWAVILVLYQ
Outline: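 Rat eN, GST-fused, made in Sf9 cells and purified on GSH-agarose. 500 μM AMP in Hepes pH 7.4 with Mg2+/Ca2+, 37 °C for 15 min. Adenosine measured by capillary electrophoresis at 260 nm. Inhibitor at 6-8 concentrations spanning about 3 log units. […] Three experiments, each in duplicate.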

[2] = target: T3, Ectonucleoside triphosphate diphosphohydrolase 1 (Rattus norvegicus, UniProt P97687); assay: Inhibition of rat NTPdase1 by capillary electrophoresis method
T3 sequence (P97687 whole entry): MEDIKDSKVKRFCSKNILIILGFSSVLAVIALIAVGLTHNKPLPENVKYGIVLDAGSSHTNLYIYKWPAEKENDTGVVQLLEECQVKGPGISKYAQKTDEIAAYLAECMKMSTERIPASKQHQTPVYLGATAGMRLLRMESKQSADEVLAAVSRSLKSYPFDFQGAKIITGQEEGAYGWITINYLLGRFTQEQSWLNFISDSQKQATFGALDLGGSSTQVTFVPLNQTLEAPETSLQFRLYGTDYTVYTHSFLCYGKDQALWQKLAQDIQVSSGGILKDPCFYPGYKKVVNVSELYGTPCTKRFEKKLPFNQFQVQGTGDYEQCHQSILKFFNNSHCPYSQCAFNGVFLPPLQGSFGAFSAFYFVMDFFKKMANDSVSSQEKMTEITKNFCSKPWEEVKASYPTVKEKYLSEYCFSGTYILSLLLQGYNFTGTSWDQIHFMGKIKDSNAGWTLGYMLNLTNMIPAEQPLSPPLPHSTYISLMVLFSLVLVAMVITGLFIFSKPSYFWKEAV

[3] = target: T4, Nucleoside triphosphate diphosphohydrolase 3 (Rattus norvegicus, UniProt A6I415); assay: Inhibition of rat NTPdase3 by capillary electrophoresis method
T4 sequence (A6I415 whole entry): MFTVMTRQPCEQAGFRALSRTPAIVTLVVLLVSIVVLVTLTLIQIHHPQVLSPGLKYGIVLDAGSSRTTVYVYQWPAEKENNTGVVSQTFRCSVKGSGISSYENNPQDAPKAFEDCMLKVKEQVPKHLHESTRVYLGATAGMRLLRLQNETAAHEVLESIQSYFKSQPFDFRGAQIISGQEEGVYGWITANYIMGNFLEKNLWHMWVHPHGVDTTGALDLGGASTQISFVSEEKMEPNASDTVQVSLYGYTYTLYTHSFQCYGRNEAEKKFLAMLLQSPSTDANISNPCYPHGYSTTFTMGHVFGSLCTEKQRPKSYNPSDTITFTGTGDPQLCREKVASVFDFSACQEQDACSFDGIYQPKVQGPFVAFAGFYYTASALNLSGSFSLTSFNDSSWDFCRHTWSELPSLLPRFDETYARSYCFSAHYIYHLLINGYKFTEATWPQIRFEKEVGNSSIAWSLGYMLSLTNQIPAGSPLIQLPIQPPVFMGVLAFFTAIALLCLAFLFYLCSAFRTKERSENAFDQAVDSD

[4] = target: T5, 5'-nucleotidase (Rattus norvegicus) (UniProt P21588); assay: Inhibition of rat ecto-5'-nucleotidase expressed in Sf9 cells by competitive Lineweaver-Burke plot
T5 sequence (whole entry): T2 sequence (P21588 whole entry)
Outline: (§1)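 Purified recombinant rat eN from Sf9 cells. Reaction rates measured across a range of AMP concentrations, with inhibitor absent or at 0.2, 1 or 5 μM. Adenosine formed was quantified by capillary electrophoresis at 260 nm. Km and Vmax were compared on Michaelis-Menten and Lineweaver-Burk plots to assign the inhibition mode.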

[5] = target: T5, 5'-nucleotidase (Rattus norvegicus); assay: Inhibition of rat ecto-5'-nucleotidase expressed in Sf9 cells by competitive Michaelis-Menten plot; outline: as §1
P2Y purinoceptor 6 = P2Y purinoceptor 6 (Rattus norvegicus, UniProt Q63371); assay: Antagonist activity at rat P2Y6 receptor expressed in astrocytoma cells assessed as inhibition of intracellular calcium mobilization; format: functional, cell-based
Outline: (§2)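 Astrocytoma cells stably expressing the receptor, loaded with Fura-2 AM. Cells preincubated with test agent for at least 20 min, then challenged with 1 μM UTP (P2Y2), 3 μM UTP (P2Y4) or 3 μM UDP (P2Y6). Ca2+ fluorescence read at ex 320/em 520 nm. Full curves (7-8 concentrations over 3 log units) run when inhibition exceeded 40% at 10 μM. Three experiments, each in triplicate.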

[6] = target: T6, Ectonucleoside triphosphate diphosphohydrolase 3 (Homo sapiens, UniProt O75355); assay: Inhibition of human NTPdase3 by capillary electrophoresis method
T6 sequence (O75355 whole entry): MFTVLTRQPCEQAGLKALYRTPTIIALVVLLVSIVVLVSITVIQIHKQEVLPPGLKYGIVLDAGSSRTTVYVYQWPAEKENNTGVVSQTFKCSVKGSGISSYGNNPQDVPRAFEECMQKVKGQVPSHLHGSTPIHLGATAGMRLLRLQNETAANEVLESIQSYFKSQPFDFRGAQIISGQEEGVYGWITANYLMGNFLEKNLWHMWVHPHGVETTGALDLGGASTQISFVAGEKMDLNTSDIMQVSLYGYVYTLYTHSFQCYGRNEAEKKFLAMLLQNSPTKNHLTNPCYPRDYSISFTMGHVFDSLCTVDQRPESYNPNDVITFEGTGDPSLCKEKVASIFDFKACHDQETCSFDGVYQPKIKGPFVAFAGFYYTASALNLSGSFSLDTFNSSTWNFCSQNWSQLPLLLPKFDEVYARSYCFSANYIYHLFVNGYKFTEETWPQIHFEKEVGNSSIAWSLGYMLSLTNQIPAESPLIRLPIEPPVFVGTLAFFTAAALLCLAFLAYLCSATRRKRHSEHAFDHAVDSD
Outline: (§3)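 Membrane preparations containing human NTPDase1, 2 or 3. Inhibitor added in water or 1% DMSO. Incubated 10 min at 37 °C, stopped at 99 °C for 5 min. Diluted with 20 μM UMP as internal standard, then analysed by capillary electrophoresis. Triplicates in two experiments.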

P2Y purinoceptor 4 = P2Y purinoceptor 4 (Homo sapiens, UniProt P51582); assay: Antagonist activity at human P2Y4 receptor expressed in astrocytoma cells assessed as inhibition of intracellular calcium mobilization; format: functional, cell-based; outline: as §2
P2Y purinoceptor 2 = P2Y purinoceptor 2 (Homo sapiens, UniProt P41231); assay: Antagonist activity at human P2Y2 receptor expressed in astrocytoma cells assessed as inhibition of intracellular calcium mobilization; format: functional, cell-based; outline: as §2
[7] = target: T7, Ectonucleoside triphosphate diphosphohydrolase 1 (Homo sapiens, UniProt P49961); assay: Inhibition of human NTPdase1 by capillary electrophoresis method; outline: as §3
T7 sequence (P49961 whole entry): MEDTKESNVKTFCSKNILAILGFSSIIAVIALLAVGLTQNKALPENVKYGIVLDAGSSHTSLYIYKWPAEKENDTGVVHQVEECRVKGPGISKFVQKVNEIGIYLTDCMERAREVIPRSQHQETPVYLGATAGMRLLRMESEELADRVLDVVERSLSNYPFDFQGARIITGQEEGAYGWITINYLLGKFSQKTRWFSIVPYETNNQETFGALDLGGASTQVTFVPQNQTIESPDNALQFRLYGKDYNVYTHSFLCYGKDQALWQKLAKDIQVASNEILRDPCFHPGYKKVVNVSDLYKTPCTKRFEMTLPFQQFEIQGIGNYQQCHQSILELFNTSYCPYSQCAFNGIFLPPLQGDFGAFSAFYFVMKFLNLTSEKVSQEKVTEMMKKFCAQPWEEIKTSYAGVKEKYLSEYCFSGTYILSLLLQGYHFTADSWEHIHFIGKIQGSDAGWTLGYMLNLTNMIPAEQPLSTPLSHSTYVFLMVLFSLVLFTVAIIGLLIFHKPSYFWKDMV

[8] = target: T8, Ectonucleoside triphosphate diphosphohydrolase 2 (Homo sapiens, UniProt Q9Y5L3); assay: Inhibition of human NTPdase2 by capillary electrophoresis method; outline: as §3
T8 sequence (Q9Y5L3 whole entry): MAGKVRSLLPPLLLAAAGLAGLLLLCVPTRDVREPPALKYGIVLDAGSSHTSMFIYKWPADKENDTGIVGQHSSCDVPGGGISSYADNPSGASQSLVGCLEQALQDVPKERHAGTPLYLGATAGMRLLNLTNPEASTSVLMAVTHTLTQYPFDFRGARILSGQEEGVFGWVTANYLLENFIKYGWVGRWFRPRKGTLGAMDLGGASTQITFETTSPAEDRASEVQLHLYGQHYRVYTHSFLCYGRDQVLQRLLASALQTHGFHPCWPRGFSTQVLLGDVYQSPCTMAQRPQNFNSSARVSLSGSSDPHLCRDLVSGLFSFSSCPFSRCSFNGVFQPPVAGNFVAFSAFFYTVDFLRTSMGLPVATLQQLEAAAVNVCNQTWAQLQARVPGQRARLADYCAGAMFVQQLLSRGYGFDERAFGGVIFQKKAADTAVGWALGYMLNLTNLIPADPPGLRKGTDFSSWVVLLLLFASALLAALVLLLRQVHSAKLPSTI

[9] = Selectivity ratio of Ki for rat ecto-5'-nucleotidase to Ki for human NTPdase1

Chain of P2Y purinoceptor 6 (Q63371 whole entry): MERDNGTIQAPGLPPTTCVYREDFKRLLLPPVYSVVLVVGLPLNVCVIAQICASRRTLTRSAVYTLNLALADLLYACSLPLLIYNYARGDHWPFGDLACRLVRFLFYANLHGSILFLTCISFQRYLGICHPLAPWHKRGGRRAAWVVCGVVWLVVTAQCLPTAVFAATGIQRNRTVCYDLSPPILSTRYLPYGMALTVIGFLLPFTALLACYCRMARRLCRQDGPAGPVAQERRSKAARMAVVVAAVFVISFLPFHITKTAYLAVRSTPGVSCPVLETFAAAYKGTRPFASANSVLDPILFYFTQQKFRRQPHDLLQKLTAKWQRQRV
Chain of P2Y purinoceptor 4 (P51582 whole entry): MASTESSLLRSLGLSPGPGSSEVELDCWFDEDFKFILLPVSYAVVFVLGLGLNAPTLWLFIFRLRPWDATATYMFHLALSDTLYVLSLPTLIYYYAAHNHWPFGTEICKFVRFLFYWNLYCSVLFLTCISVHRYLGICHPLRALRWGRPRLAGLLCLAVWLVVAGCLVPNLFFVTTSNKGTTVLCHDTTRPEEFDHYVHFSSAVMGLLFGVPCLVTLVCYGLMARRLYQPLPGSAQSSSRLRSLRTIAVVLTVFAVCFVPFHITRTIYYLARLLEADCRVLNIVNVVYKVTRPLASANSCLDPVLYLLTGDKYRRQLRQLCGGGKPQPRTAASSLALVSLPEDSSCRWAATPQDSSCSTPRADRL
Chain of P2Y purinoceptor 2 (P41231 whole entry): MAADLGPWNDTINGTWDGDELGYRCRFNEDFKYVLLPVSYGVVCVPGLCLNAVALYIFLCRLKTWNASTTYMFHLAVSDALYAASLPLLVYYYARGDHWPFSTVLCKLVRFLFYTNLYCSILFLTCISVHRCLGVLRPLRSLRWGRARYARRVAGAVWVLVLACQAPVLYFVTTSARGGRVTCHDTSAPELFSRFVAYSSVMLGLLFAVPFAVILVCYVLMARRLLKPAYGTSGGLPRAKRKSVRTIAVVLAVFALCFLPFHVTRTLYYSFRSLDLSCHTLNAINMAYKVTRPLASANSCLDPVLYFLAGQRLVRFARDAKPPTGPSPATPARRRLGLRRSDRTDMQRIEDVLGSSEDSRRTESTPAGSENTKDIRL

Question: Which Ki [1] does the source give for `Nc1c(S(=O)(=O)O)cc(Nc2cccc3ccccc23)c2c1C(=O)c1ccccc1C2=O` here?
Answer: > 400 µM

Question: What about the Ki (5'-nucleotidase) of the same molecule?
Answer: 0.53 µM

Question: And the Ki [2]?
Answer: > 150 µM

Question: And the Ki [3]?
Answer: 1.5 µM

Question: And the inhibition [4]?
Answer: Active

Question: And the inhibition [5]?
Answer: Active

Question: And the IC50 (P2Y purinoceptor 6)?
Answer: 30 µM

Question: For `Nc1c(S(=O)(=O)O)cc(Nc2ccc3cc4ccccc4cc3c2)c2c1C(=O)c1ccccc1C2=O`, which Ki [6] is on record?
Answer: > 60 µM

Question: And the Ki (5'-nucleotidase)?
Answer: 0.15 µM

Question: What about the IC50 (P2Y purinoceptor 4) of the same molecule?
Answer: > 10 µM

Question: And the IC50 (P2Y purinoceptor 2)?
Answer: 10 µM

Question: And the Ki [7]?
Answer: 2.59 µM

Question: What about the IC50 (P2Y purinoceptor 6) of the same molecule?
Answer: > 10 µM

Question: What about the Ki [8] of the same molecule?
Answer: > 200 µM

Question: What about the Ratio Ki [9] of the same molecule?
Answer: 17
